“And” between values parts separate entries of the source, which are not always exact repeats. Equal values may be shown once.
Legend:
Rattus norvegicus [1] = test: In vivo deiodination in 1 hour after administration of compound; assay type: functional
Outline: (§1)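 In immature female Fischer rats given 3 μCi (111 kBq) of 125I-steroid iv, deiodination was estimated from thyroid PDK at 1, 2 or 5 h, or at 2 h with 60 μg co-injected estradiol. Thyroid uptake after [125I]NaI injection at the same time interval was taken as 100%.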

Rattus norvegicus [2] = test: In vivo deiodination in 2 hour after administration of compound; assay type: functional; outline: as §1
Rattus norvegicus [3] = test: In vivo deiodination in 2 hour after administration of compound in presence of 60 microg of estradiol; assay type: functional; outline: as §1
Rattus norvegicus [4] = test: In vivo deiodination in 5 hr after administration of compound; assay type: functional; outline: as §1
Rattus norvegicus [5] = test: Mean uptake in adrenals 1 hr after intravenous injection of 3 microCi (111 kBq) of the compound; assay type: functional, Adrenal gland
Outline: (§2)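 Immature female Fischer rats (24 days old, 55-60 g) had free access to food and water. They were warmed under an infrared lamp, then given 200 μL HPLC-purified 125I-labeled steroid (3 μCi, 111 kBq) in saline with 9% ethanol and 1% Tween 80 via the lateral tail vein. Where stated, 60 μg unlabeled estradiol was co-injected. Rats were killed at 1, 2 or 5 h. Tissues were KCl-washed, blotted, weighed and gamma-counted against a reference of the injectate. Results are PDK (% dose × kg/g), mean and SD of three rats.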

Rattus norvegicus [6] = test: Mean uptake in adrenals 2 hr after intravenous injection of 3 microCi (111 kBq); assay type: functional, Adrenal gland; outline: as §2
Rattus norvegicus [7] = organism: Rattus norvegicus; test: Effect of Co-injection with estradiol on the uterus to blood ratio (Co-injected with 60 microg of estradiol (E2)); assay type: functional
Outline: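 Immature female Fischer rats (24 days, 55-60 g) received 3 μCi (111 kBq) 125I-labelled steroid iv via the lateral tail vein, in 200 μL 9% ethanol-saline with 1% Tween 80, co-injected with 60 μg unlabelled estradiol. Killed at 2 h. Uterus and blood were KCl-washed and gamma-counted as PDK. Ratio is the mean of three rats; % change is versus tracer-only animals.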

Rattus norvegicus [8] = test: Mean uptake in uterus 2 hr after intravenous injection of 3 microCi (111 kBq); assay type: functional
Outline: (§3)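 Immature female Fischer rats (24 days old, 55-60 g), food and water free. 3 μCi (111 kBq) HPLC-purified 125I-labeled steroid given iv via lateral tail vein in 200 μL saline containing 9% ethanol and 1% Tween 80; receptor-saturation group co-injected with 60 μg unlabeled estradiol. Sacrificed at set times; uterus washed with 0.154 M KCl, blotted, weighed, gamma counted against injected reference; expressed as PDK (% dose × kg/g), mean of three rats.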

Rattus norvegicus [9] = test: Mean uptake in uterus 2 hr after intravenous injection of 3 uM Ci (111 kBq) in presence of 60 ug coinjected estradiol; assay type: functional; outline: as §3
Rattus norvegicus [10] = test: Mean uptake in uterus 1 hr after intravenous injection of 3 microCi (111 kBq) of the compound; assay type: functional; outline: as §2
Rattus norvegicus [11] = test: Mean uptake in uterus 5 hr after intravenous injection of 3 microCi (111 kBq); assay type: functional; outline: as §3
Rattus norvegicus [12] = test: Mean uptake in blood 5 hr after intravenous injection of 3 microCi (111 kBq); assay type: functional; outline: as §2
Rattus norvegicus [13] = test: Mean uptake in adrenals 2 hr after intravenous injection of 3 uM Ci (111 kBq) in presence of 60 ug coinjected estradiol; assay type: functional, Adrenal gland; outline: as §2
Rattus norvegicus [14] = test: Mean uptake in adrenals 5 hr after intravenous injection of 3 microCi (111 kBq); assay type: functional, Adrenal gland; outline: as §2
Rattus norvegicus [15] = test: Mean uptake in blood 2 hr after intravenous injection of 3 microCi (111 kBq); assay type: functional; outline: as §2
Rattus norvegicus [16] = test: Mean uptake in blood 2 hr after intravenous injection of 3 microCi (111 kBq) in presence of 60 ug coinjected estradiol; assay type: functional; outline: as §2
Rattus norvegicus [17] = test: Mean uptake in blood after intravenous injection of 3 microCi (111 kBq) of the compound; assay type: functional; outline: as §2
Rattus norvegicus [18] = test: Mean uptake in brain 1 hr after intravenous injection of 3 microCi (111 kBq) of the compound; assay type: functional; outline: as §2
Rattus norvegicus [19] = test: Mean uptake in brain 2 hr after intravenous injection of 3 microCi (111 kBq); assay type: functional; outline: as §2
Rattus norvegicus [20] = test: Mean uptake in brain 2 hr after intravenous injection of 3 uM Ci (111 kBq) in presence of 60 ug coinjected estradiol; assay type: functional; outline: as §2
Rattus norvegicus [21] = test: Mean uptake in kidneys 1 hr after intravenous injection of 3 microCi (111 kBq) of the compound; assay type: functional; outline: as §2
Rattus norvegicus [22] = test: Mean uptake in kidneys 2 hr after intravenous injection of 3 microCi (111 kBq); assay type: functional; outline: as §2
Rattus norvegicus [23] = test: Mean uptake in kidneys 2 hr after intravenous injection of 3 microCi (111 kBq) in presence of 60 ug coinjected estradiol; assay type: functional, Kidney; outline: as §2
Rattus norvegicus [24] = test: Mean uptake in kidneys 5 hr after intravenous injection of 3 microCi (111 kBq); assay type: functional; outline: as §2
Rattus norvegicus [25] = test: Mean uptake in liver 2 hr after intravenous injection of 3 microCi (111 kBq); assay type: functional; outline: as §2
Rattus norvegicus [26] = test: Mean uptake in ovaries 5 hr after intravenous injection of 3 microCi (111 kBq); assay type: functional, Female gonad; outline: as §2
Rattus norvegicus [27] = test: Mean uptake in spleen 1 hr after intravenous injection of 3 microCi (111 kBq) of the compound; assay type: functional; outline: as §2
Rattus norvegicus [28] = test: Mean uptake in spleen 2 hr after intravenous injection of 3 microCi (111 kBq); assay type: functional; outline: as §2
Rattus norvegicus [29] = test: Mean uptake in spleen 2 hr after intravenous injection of 3 microCi (111 kBq) in presence of 60 ug coinjected estradiol; assay type: functional; outline: as §2
Rattus norvegicus [30] = test: Mean uptake in spleen 5 hr after intravenous injection of 3 microCi (111 kBq); assay type: functional; outline: as §2
Rattus norvegicus [31] = test: Mean uptake in thyroid 2 hr after intravenous injection of 3 microCi (111 kBq); assay type: functional, Thyroid gland; outline: as §2
Rattus norvegicus [32] = test: Mean uptake in thyroid 2 hr after intravenous injection of 3 microCi (111 kBq) in presence of 60 ug coinjected estradiol; assay type: functional, Thyroid gland; outline: as §2
Rattus norvegicus [33] = test: Mean uptake in thyroid 1 hr after intravenous injection of 3 microCi (111 kBq) of the compound; assay type: functional, Thyroid gland; outline: as §2
Rattus norvegicus [34] = test: Mean uptake in liver 2 hr after intravenous injection of 3 microCi (111 kBq) in presence of 60 ug coinjected estradiol; assay type: functional; outline: as §2
Rattus norvegicus [35] = test: Mean uptake in liver 5 hr after intravenous injection of 3 microCi (111 kBq); assay type: functional; outline: as §2
Rattus norvegicus [36] = test: Mean uptake in lungs 1 hr after intravenous injection of 3 microCi (111 kBq) of the compound; assay type: functional; outline: as §2
Rattus norvegicus [37] = test: Mean uptake in lungs 2 hr after intravenous injection of 3 microCi (111 kBq); assay type: functional; outline: as §2
Rattus norvegicus [38] = test: Mean uptake in lungs 2 hr after intravenous injection of 3 uM Ci (111 kBq) in presence of 60 ug coinjected estradiol; assay type: functional; outline: as §2
Rattus norvegicus [39] = test: Mean uptake in lungs 5 hr after intravenous injection of 3 microCi (111 kBq); assay type: functional; outline: as §2
Rattus norvegicus [40] = test: Mean uptake in muscle 1 hr after intravenous injection of 3 microCi (111 kBq) of the compound; assay type: functional, Muscle tissue; outline: as §2
Rattus norvegicus [41] = test: Mean uptake in muscle 2 hr after intravenous injection of 3 microCi (111 kBq); assay type: functional, Muscle tissue; outline: as §2
Rattus norvegicus [42] = test: Mean uptake in muscles 5 hr after intravenous injection of 3 microCi (111 kBq); assay type: functional, Muscle tissue; outline: as §2
Rattus norvegicus [43] = test: Mean uptake in ovaries 1 hr after intravenous injection of 3 microCi (111 kBq) of the compound; assay type: functional, Female gonad; outline: as §2
Rattus norvegicus [44] = test: Mean uptake in ovaries 2 hr after intravenous injection of 3 microCi (111 kBq); assay type: functional, Female gonad; outline: as §2
Rattus norvegicus [45] = test: Mean uptake in ovaries 2 hr after intravenous injection of 3 microCi (111 kBq) in presence of 60 ug coinjected estradiol; assay type: functional, Female gonad; outline: as §2
Rattus norvegicus [46] = test: Mean uptake in liver 1 hr after intravenous injection of 3 microCi (111 kBq) of the compound; assay type: functional; outline: as §2

For C[C@]12CC[C@@H]3c4ccc(O)cc4CC[C@H]3[C@@H]1CC[C@@]2(O)/C=C/[125I], the Deiodination (Rattus norvegicus [1]) was 2%, the Deiodination (Rattus norvegicus [2]) was 2.1% and the Deiodination (Rattus norvegicus [3]) was 1.7%. It also gave a Deiodination (Rattus norvegicus [4]) of 4.4%, a PDK (Rattus norvegicus [5]) of 175 and a PDK (Rattus norvegicus [6]) of 72. The Change (Rattus norvegicus [7]) was -41%, the “Uterus to blood ratio” value (Rattus norvegicus [7]) was 2.32 and the PDK (Rattus norvegicus [8]) was 35. The PDK (Rattus norvegicus [9]) was 22, the PDK (Rattus norvegicus [10]) was 92 and the PDK (Rattus norvegicus [11]) was 11. The PDK (Rattus norvegicus [12]) was 9, the PDK (Rattus norvegicus [13]) was 73 and the PDK (Rattus norvegicus [14]) was 21. The PDK (Rattus norvegicus [15]) was 10, the PDK (Rattus norvegicus [16]) was 10 and the PDK (Rattus norvegicus [17]) was 17. For the same compound, the PDK (Rattus norvegicus [18]) was 38, the PDK (Rattus norvegicus [19]) was 12 and the PDK (Rattus norvegicus [20]) was 14. The PDK (Rattus norvegicus [21]) was 71, the PDK (Rattus norvegicus [22]) was 27 and the PDK (Rattus norvegicus [23]) was 29. For the same compound, the PDK (Rattus norvegicus [24]) was 10, the PDK (Rattus norvegicus [25]) was 92 and the PDK (Rattus norvegicus [26]) was 16. The PDK (Rattus norvegicus [27]) was 27, the PDK (Rattus norvegicus [28]) was 10 and the PDK (Rattus norvegicus [29]) was 11. For the same compound, the PDK (Rattus norvegicus [30]) was 4, the PDK (Rattus norvegicus [31]) was 2870 and the PDK (Rattus norvegicus [32]) was 2300. For the same compound, the PDK (Rattus norvegicus [33]) was 1331, the PDK (Rattus norvegicus [34]) was 106 and the PDK (Rattus norvegicus [35]) was 55. For the same compound, the PDK (Rattus norvegicus [36]) was 49, the PDK (Rattus norvegicus [37]) was 25 and the PDK (Rattus norvegicus [38]) was 28. The PDK (Rattus norvegicus [39]) was 8, the PDK (Rattus norvegicus [40]) was 30 and the PDK (Rattus norvegicus [41]) was 11 and 13. It also gave a PDK (Rattus norvegicus [42]) of 4, a PDK (Rattus norvegicus [43]) of 108 and a PDK (Rattus norvegicus [44]) of 43. For the same compound, the PDK (Rattus norvegicus [45]) was 39 and the PDK (Rattus norvegicus [46]) was 245.

From ChEMBL document CHEMBL1123977, “Synthesis, receptor binding, and tissue distribution of (17 alpha,20E)- and (17 alpha,20Z)-21-[125I]iodo-19-norpregna-1,3,5(10), 20-tetraene-3,17-diol ” (1988)
